From ChEMBL document CHEMBL2034851, “Synthesis and antiviral evaluation of C5-substituted-(1,3-diyne)-2'-deoxyuridines” (Eur J Med Chem, 2012)

What was measured:
[1] = test system: Human alphaherpesvirus 3; test: Antiviral activity against thymidine kinase-deficient Varicella-zoster virus 07/1 infected in HEL cells assessed as reduction in virus-induced cytopathicity; type: functional, organism-based; settings: Human alphaherpesvirus 3, 07/1, HEL
Summary of the method: (§1)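 Confluent HEL cell monolayers in 96-well plates were inoculated with 100 CCID50 or 20 PFU of virus and left 1–2 h for adsorption. Residual virus was removed and cells were incubated with serial compound dilutions. Read-out was taken once cytopathicity was complete in untreated infected controls. EC50 is the concentration giving 50% reduction of virus-induced cytopathicity or plaque formation.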

[2] = Cytostatic against human HEL cells assessed as reduction in cell growth after 3 days by coulter counter; type: cell-based
Summary of the method: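 HEL cells were seeded at 5 × 10³ cells/well and grown for 24 h. Medium with varying compound concentrations was then added and plates were incubated 3 days at 37 °C. Cells were counted with a Coulter counter. CC50 is the concentration reducing cell proliferation by 50% versus untreated controls.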

[3] = test system: Human alphaherpesvirus 3; test: Antiviral activity against thymidine kinase-positive Varicella-zoster virus OKA infected in HEL cells assessed as reduction in virus-induced cytopathicity; type: functional, cell-based; settings: Human alphaherpesvirus 3, strain Oka vaccine
Summary of the method: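 Confluent HEL cell monolayers in 96-well plates were inoculated with 100 CCID50 or 20 PFU of virus and left 1–2 h for adsorption. Residual virus was removed and cells were incubated with serial compound dilutions. Read-out was taken once cytopathicity was complete in untreated infected controls.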

[4] = Cytotoxicity against human HEL cells assessed as change in cell morphology by microscopic analysis; type: cell-based
Summary of the method: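 MCC is the compound concentration producing a microscopically visible change in cell morphology, scored on the cell cultures used for the antiviral tests.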

[5] = test system: Human betaherpesvirus 5; test: Antiviral activity against Human cytomegalovirus Davis infected in HEL cells assessed as reduction in virus-induced cytopathicity; type: functional, organism-based; settings: Human betaherpesvirus 5, Davis
Summary of the method: (§2)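 Confluent HEL cell monolayers in microtiter plates were inoculated with 100 CCID50 of virus or 20 PFU. After 1–2 h adsorption, residual virus was removed. Cultures were then incubated with graded compound concentrations. Cytopathicity was read once it was complete in untreated infected controls. EC50 is the concentration giving 50% reduction of virus-induced cytopathicity or plaque formation.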

[6] = test system: Human betaherpesvirus 5; test: Antiviral activity against Human cytomegalovirus AD169 infected in HEL cells assessed as reduction in virus-induced cytopathicity; type: functional, organism-based; settings: Human betaherpesvirus 5, AD169, HEL; summary of the method: as §2
[7] = Lipophilicity, log P of the compound; type: physicochemical; settings: octanol/water
[8] = test system: Human alphaherpesvirus 3; test: Antiviral activity against thymidine kinase-positive Varicella-zoster virus YS infected in HEL cells assessed as reduction in virus-induced cytopathicity; type: functional, organism-based; settings: Human alphaherpesvirus 3, YS; summary of the method: as §1
[9] = test system: Human alphaherpesvirus 1; test: Antiviral activity against Herpes simplex virus 1 KOS infected in HEL cells assessed as reduction in viral plaque formation; type: functional, organism-based; settings: Human alphaherpesvirus 1, KOS; summary of the method: as §2
[10] = test system: Human alphaherpesvirus 1; test: Antiviral activity against thymidine kinase-deficient Herpes simplex virus 1 infected in HEL cells assessed as reduction in viral plaque formation; type: functional, organism-based; settings: Human alphaherpesvirus 1, HEL; summary of the method: as §2
[11] = test system: Human alphaherpesvirus 2; test: Antiviral activity against Herpes simplex virus 2 G infected in HEL cells assessed as reduction in viral plaque formation; type: functional, organism-based; settings: Human alphaherpesvirus 2, strain G; summary of the method: as §2
[12] = test system: Vaccinia virus; test: Antiviral activity against Vaccinia virus infected in HEL cells assessed as reduction in viral plaque formation; type: functional, organism-based; settings: Orthopoxvirus vaccinia; summary of the method: as §1

Compound	EC50 [1]	CC50 at 72 h [2]	EC50 [3]	MCC [4]	EC50 [5]	EC50 [6]	logP [7]	EC50 [8]	EC50 [9]	EC50 [10]	EC50 [11]	EC50 [12]
O=c1[nH]c(=O)n([C@H]2C[C@H](O)[C@@H](CO)O2)cc1C#CC#CC1CC1	> 100 µM	> 100 µM	> 100 µM	> 100 µM	> 100 µM	> 100 µM						
O=c1[nH]c(=O)n([C@H]2C[C@H](O)[C@@H](CO)O2)cc1C#CC#Cc1ccc([N+](=O)[O-])cc1	> 20 µM	89 µM	> 20 µM	100 µM	> 20 µM	> 20 µM	0.9					
Nc1ccn(C[C@@H](CO)OCP(=O)(O)O)c(=O)n1 [CIDOFOVIR]		64 µM		> 350 µM	1.1 µM							
Cc1cc(C#CC#Cc2cn([C@H]3C[C@H](O)[C@@H](CO)O3)c(=O)[nH]c2=O)ccc1F	> 20 µM	45 µM	14 µM	100 µM	> 20 µM	> 20 µM		9.13 µM				
O=c1[nH]c(=O)n([C@H]2C[C@H](O)[C@@H](CO)O2)cc1C#CC#Cc1ccc(OC(F)(F)F)cc1	> 4 µM	55 µM	0.9 µM	100 µM	> 20 µM	> 20 µM	2.39	1.08 µM	14.5 µM	14.5 µM	10 µM	20 µM
Nc1ccc(C#CC#Cc2cn([C@H]3C[C@H](O)[C@@H](CO)O3)c(=O)[nH]c2=O)cc1	> 100 µM	> 100 µM	> 100 µM	> 100 µM	> 100 µM	> 100 µM	0.13					
CC(O)CC#CC#Cc1cn([C@H]2C[C@H](O)[C@@H](CO)O2)c(=O)[nH]c1=O (stereo partly drawn)	> 100 µM	9.5 µM	20 µM	> 100 µM	> 100 µM	> 100 µM		12.7 µM				
O=c1[nH]c(=O)n([C@H]2C[C@H](O)[C@@H](CO)O2)cc1C#CC#CCC1CCCC1	> 100 µM	89 µM	42 µM	> 100 µM	> 100 µM	> 100 µM	1.43	33.7 µM				
O=c1[nH]c(=O)n([C@H]2C[C@H](O)[C@@H](CO)O2)cc1/C=C/Br [BRIVUDINE]	74 µM	> 100 µM	0.0087 µM	> 150 µM				0.0075 µM				
Nc1nc2c(ncn2COCCO)c(=O)[nH]1 [ACYCLOVIR]	92 µM	470 µM		> 300 µM				2.18 µM				
O=c1[nH]c(=O)n([C@H]2C[C@H](O)[C@@H](CO)O2)cc1C#CC#Cc1ccccc1	> 20 µM	100 µM	> 20 µM	100 µM	> 20 µM	> 20 µM	0.96	> 20 µM				
COc1cc(C#CC#Cc2cn([C@H]3C[C@H](O)[C@@H](CO)O3)c(=O)[nH]c2=O)cc(OC)c1	> 100 µM	> 100 µM	39 µM	> 100 µM	> 100 µM	> 100 µM		38.1 µM				
O=c1[nH]c(=O)n([C@H]2C[C@H](O)[C@@H](CO)O2)cc1C#CC#CCO	> 100 µM	> 100 µM	2.1 µM	> 100 µM	> 100 µM	> 100 µM	-1.45	6.24 µM				
CCCc1ccc(C#CC#Cc2cn([C@H]3C[C@H](O)[C@@H](CO)O3)c(=O)[nH]c2=O)cc1	14 µM	52 µM	3.7 µM	100 µM	> 20 µM	> 20 µM	2.36	2.77 µM				
Nc1cccc(C#CC#Cc2cn([C@H]3C[C@H](O)[C@@H](CO)O3)c(=O)[nH]c2=O)c1	> 100 µM	> 100 µM	> 100 µM	> 100 µM	> 100 µM	> 100 µM	0.13					
Nc1nc2c(ncn2COC(CO)CO)c(=O)[nH]1 [GANCICLOVIR]		130 µM		> 350 µM	7.1 µM	7.5 µM						
CCCCCCc1ccc(C#CC#Cc2cn([C@H]3C[C@H](O)[C@@H](CO)O3)c(=O)[nH]c2=O)cc1	9.5 µM	35 µM	8.8 µM	100 µM	> 20 µM	> 20 µM	3.7	6.44 µM				
O=c1[nH]c(=O)n([C@H]2C[C@H](O)[C@@H](CO)O2)cc1C#CC#Cc1ccccn1	20 µM	1.5 µM	5.1 µM	> 20 µM	> 4 µM	49 µM		2.06 µM				
